Article PMC3862411 (International Journal for Parasitology, Drugs and Drug …, 2012)
Several values for one entry are separate records, joined by “and”; a condition that tells them apart may be missing. Equal values may be shown once. Marks after values point to notes of the source that are not given here.

Legend:
Trichuris spp. = assay: Adult nematode worm counts and efficacy 14 days post-treatment; assay type: in vivo; conditions: large intestine, 14 days post-administration, IR 0.2 mg/kg
Outline: (§1)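 Romney Marsh lambs (27.2 ± 4.48 kg), naturally infected with resistant GI nematodes and grazing lucerne/clover pasture, got a single intraruminal dose of test compound at 0.2 mg/kg. Six treated and six untreated lambs were killed by captive bolt at day 14. Abomasal, small and large intestinal contents were counted by WAAVP guidelines. Geometric mean worm burdens gave % efficacy, treated versus untreated.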

[1] = test system: resistant Haemonchus contortus; assay type: in vivo; conditions: for Total mass of H. contortus specimens recovered: day 1 and 2 post-treatment, IR 0.2 mg/kg
Outline: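 Infected lambs got test compound intraruminally at 0.2 mg/kg, four killed at 0.5, 1 and 2 days. The total H. contortus mass from abomasal contents was washed in 4 °C saline, blotted, weighed and frozen at −20 °C. Drug was measured by fluorescence HPLC (C18, 0.2% acetic acid/methanol/acetonitrile 1.6/60/38.4, 1.5 ml/min, 30 °C, ex 365/em 475 nm). n = 4.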

[2] = assay type: in vivo, lambs; conditions: for AUC: area under the concentration vs time curve extrapolated to infinity / Cmax: peak plasma concentration / Tmax: time to peak plasma concentration / t 1/2 el: elimination half-life: mean ± SD, n = 6
Outline: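 Six infected lambs per group got test compound intraruminally at 0.2 mg/kg. Heparinized jugular blood was taken before and at 0, 3, 6, 9 h and 1–13 days, spun at 2000g for 20 min, and plasma assayed by fluorescence HPLC. Non-compartmental analysis: Cmax observed; AUC by trapezoidal rule extrapolated to infinity; t½ = ln2/λz; MRT from AUMC/AUC. Mean ± SD; ANOVA or Kruskal–Wallis.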

Trichostrongylus axei = assay: Adult nematode worm counts and efficacy 14 days post-treatment; assay type: in vivo; conditions: abomasum, 14 days post-administration, IR 0.2 mg/kg
Outline: as §1

resistant GI nematodes = assay: Faecal egg count reduction test; assay type: in vivo, GI nematodes in lambs; conditions: IR 0.2 mg/kg; for FECRT: 14 days post-treatment vs untreated control; for Mean epg (range), arithmetic mean of eggs per gram of faeces: Day 14 post-treatment
Outline: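 Faeces were sampled at day −1 and day 14 after a single intraruminal 0.2 mg/kg dose to naturally infected lambs. Eggs per gram were counted by modified McMaster. FECRT compared arithmetic mean epg of treated versus untreated controls at day 14, with 95% confidence limits per Coles. Counts were compared by Kruskal–Wallis.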

Teladorsagia spp. = assay: Adult nematode worm counts and efficacy 14 days post-treatment; assay type: in vivo; conditions: abomasum, 14 days post-administration, IR 0.2 mg/kg
Outline: as §1

[3] = test system: Trichostrongylus colubriformis; assay: as above; assay type: in vivo; conditions: small intestine, 14 days post-administration, IR 0.2 mg/kg
Outline: as §1

Haemonchus spp. = assay: as above; assay type: in vivo; conditions: abomasum, 14 days post-administration, IR 0.2 mg/kg
Outline: as §1

Cooperia spp. = assay: as above; assay type: in vivo; conditions: small intestine, 14 days post-administration, IR 0.2 mg/kg
Outline: as §1

Nematodirus spp. = assay: as above; assay type: in vivo; conditions: small intestine, 14 days post-administration, IR 0.2 mg/kg
Outline: as §1

[4] = Drug concentrations in GI contents and mucosal tissues; assay type: in vivo, lambs; conditions: for Drug concentration, abomasal mucosa / Drug concentration, intestinal mucosa: IR 0.2 mg/kg, lambs
Outline: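 After intraruminal 0.2 mg/kg test compound, four infected lambs per time point were killed at 0.5, 1 and 2 days. Abomasal and cranial jejunum contents and mucosal tissue were sampled, stored at −20 °C and assayed by validated fluorescence HPLC (C18, 30 °C, ex 365/em 475 nm). Values are in ng/g, mean ± SD, n = 4.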

mammalian P-gp = conditions: in vitro; ref Lespine et al., 2007; cited from earlier work
[5] = sheep, plasma, other: intraruminal, 0.2 mg/kg
[6] = sheep (lambs), abomasal mucosa, other: intraruminal, 0.2 mg/kg

CC[C@H](C)[C@H]1O[C@]2(CC[C@@H]1C)C[C@@H]1C[C@@H](C/C=C(\C)[C@@H](O[C@H]3C[C@H](OC)[C@@H](O[C@H]4C[C@H](OC)[C@@H](O)[C@H](C)O4)[C@H](C)O3)[C@@H](C)/C=C/C=C3\CO[C@@H]4[C@H](O)C(C)=C[C@@H](C(=O)O1)[C@]34O)O2 [IVM, ivermectin]
Efficacy, Trichuris spp. (Trichuris spp.): 100%
Worm counts (geometric mean), Trichuris spp. (Trichuris spp.): 0
Total mass of H. contortus specimens recovered [1]: 1.02 to 1.38 g
Time up to which drug was detected in plasma ([2]; lambs, IR 0.2 mg/kg): up to 8 days post-treatment
AUC: area under the concentration vs time curve extrapolated to infinity ([2]; lambs, IR 0.2 mg/kg, plasma): 23.6 ± 7.63^a ng d/ml
Cmax: peak plasma concentration ([2]; lambs, IR 0.2 mg/kg, plasma): 9.02 ± 1.47^b ng/ml
Tmax: time to peak plasma concentration ([2]; lambs, IR 0.2 mg/kg, plasma): 1.06 ± 0.52^a days
t 1/2 el: elimination half-life ([2]; lambs, IR 0.2 mg/kg, plasma): 1.15 ± 0.30^a days
Efficacy, Trichostrongylus axei (Trichostrongylus axei): 100%
Worm counts (geometric mean), Trichostrongylus axei (Trichostrongylus axei): 0
FECRT (resistant GI nematodes): 0%
Mean epg (range), arithmetic mean of eggs per gram of faeces (resistant GI nematodes): 4620^a (1860–12480)
Efficacy, Teladorsagia spp. (Teladorsagia spp.): 99.7%
Worm counts (geometric mean), Teladorsagia spp. (Teladorsagia spp.): 5
Efficacy, Trichostrongylus colubriformis [3]: 99.3%
Worm counts (geometric mean), Trichostrongylus colubriformis [3]: 6.28
Efficacy, Haemonchus spp. (H. contortus) (Haemonchus spp.): 20.1%
Worm counts (geometric mean), Haemonchus spp. (Haemonchus spp.): 1021
Efficacy, Cooperia spp. (Cooperia spp.): 98.2%
Worm counts (geometric mean), Cooperia spp. (Cooperia spp.): 3.08
Efficacy, Nematodirus spp. (Nematodirus spp.): 99.5%
Worm counts (geometric mean), Nematodirus spp. (Nematodirus spp.): 4.87
Drug concentration, abomasal mucosa ([4]; 0.5 days post-treatment): 76.5 ± 9.83^a ng/g
Drug concentration, intestinal mucosa ([4]; 0.5 days post-treatment): 198 ± 55.7^a ng/g
Drug concentration, abomasal mucosa ([4]; 1 day post-treatment): 58.2 ± 8.75^a ng/g
Drug concentration, intestinal mucosa ([4]; 1 day post-treatment): 117 ± 26.8^a ng/g
Drug concentration, abomasal mucosa ([4]; 2 days post-treatment): 42.6 ± 4.53^a ng/g
Drug concentration, intestinal mucosa ([4]; 2 days post-treatment): 128 ± 51.4^a ng/g

CO/N=C1\C[C@]2(C[C@@H]3C[C@@H](C/C=C(\C)C[C@@H](C)/C=C/C=C4\CO[C@@H]5[C@H](O)C(C)=C[C@@H](C(=O)O3)[C@]45O)O2)O[C@H](/C(C)=C/C(C)C)[C@H]1C [MXD, moxidectin]
Efficacy, Trichuris spp. (Trichuris spp.): 100%
Worm counts (geometric mean), Trichuris spp. (Trichuris spp.): 0
Total mass of H. contortus specimens recovered [1]: 0.13 to 0.14 g
Drug concentrations recovered within adult H. contortus compared to ABM and IVM ([1]; day 2 post-treatment): lower
Plasma mean residence time (MRT) compared to ABM and IVM ([2]; lambs, IR 0.2 mg/kg): significant longer
Time up to which drug was detected in plasma ([2]; lambs, IR 0.2 mg/kg): ≤ 13 days post-treatment
AUC: area under the concentration vs time curve extrapolated to infinity ([2]; lambs, IR 0.2 mg/kg, plasma): 29.5 ± 3.87^a ng d/ml
Cmax [2, 5]: 11.3 ± 2.87 ng/mL
Tmax [2, 5]: 13 h
half-life [2, 5]: 113 h
Efficacy, Trichostrongylus axei (Trichostrongylus axei): 100%
Worm counts (geometric mean), Trichostrongylus axei (Trichostrongylus axei): 0
Affinity by mammalian P-gp compared to avermectin-type compounds (mammalian P-gp): lower affinity
FECRT (resistant GI nematodes): 86% and 86.8%
Mean epg (range), arithmetic mean of eggs per gram of faeces (resistant GI nematodes): 570^b (240–960)
Efficacy, Teladorsagia spp. (Teladorsagia spp.): 100%
Worm counts (geometric mean), Teladorsagia spp. (Teladorsagia spp.): 0
Efficacy, Trichostrongylus colubriformis [3]: 100%
Worm counts (geometric mean), Trichostrongylus colubriformis [3]: 0
Efficacy, Haemonchus spp. (H. contortus) (Haemonchus spp.): 89.6%
Worm counts (geometric mean), Haemonchus spp. (Haemonchus spp.): 133
Efficacy, Cooperia spp. (Cooperia spp.): 100%
Worm counts (geometric mean), Cooperia spp. (Cooperia spp.): 0
Efficacy, Nematodirus spp. (Nematodirus spp.): 100%
Worm counts (geometric mean), Nematodirus spp. (Nematodirus spp.): 0
Concentrations in GI contents and mucosal tissues compared to IVM and ABM ([4]; 2 days post-treatment): significantly lower
concentration at 0.5 days [4, 6]: 65.5 ± 9.74 ng/g
concentration at 1 day [4, 6]: 48.3 ± 12.7 ng/g
concentration at 2 days [4, 6]: 30.1 ± 5.8 ng/g

abamectin [ABM]
Efficacy, Trichuris spp. (Trichuris spp.): 100%
Worm counts (geometric mean), Trichuris spp. (Trichuris spp.): 0
Total mass of H. contortus specimens recovered [1]: 1.13 to 1.50 g
Time up to which drug was detected in plasma ([2]; lambs, IR 0.2 mg/kg): up to 8 days post-treatment
AUC: area under the concentration vs time curve extrapolated to infinity ([2]; lambs, IR 0.2 mg/kg, plasma): 34.8 ± 11.3^a ng d/ml
Cmax: peak plasma concentration ([2]; lambs, IR 0.2 mg/kg, plasma): 13.6 ± 2.64^a ng/ml
Tmax: time to peak plasma concentration ([2]; lambs, IR 0.2 mg/kg, plasma): 0.90 ± 0.26^a days
t 1/2 el: elimination half-life ([2]; lambs, IR 0.2 mg/kg, plasma): 1.10 ± 0.25^a days
Efficacy, Trichostrongylus axei (Trichostrongylus axei): 100%
Worm counts (geometric mean), Trichostrongylus axei (Trichostrongylus axei): 0
FECRT (resistant GI nematodes): 0%
Mean epg (range), arithmetic mean of eggs per gram of faeces (resistant GI nematodes): 4460^a (1200–6000)
Efficacy, Teladorsagia spp. (Teladorsagia spp.): 100%
Worm counts (geometric mean), Teladorsagia spp. (Teladorsagia spp.): 0
Efficacy, Trichostrongylus colubriformis [3]: 100%
Worm counts (geometric mean), Trichostrongylus colubriformis [3]: 0
Efficacy, Haemonchus spp. (H. contortus) (Haemonchus spp.): 39.7%
Worm counts (geometric mean), Haemonchus spp. (Haemonchus spp.): 769
Efficacy, Cooperia spp. (Cooperia spp.): 100%
Worm counts (geometric mean), Cooperia spp. (Cooperia spp.): 0
Efficacy, Nematodirus spp. (Nematodirus spp.): 99.8%
Worm counts (geometric mean), Nematodirus spp. (Nematodirus spp.): 2.32
Drug concentration, abomasal mucosa ([4]; 0.5 days post-treatment): 76.8 ± 11.6^a ng/g
Drug concentration, intestinal mucosa ([4]; 0.5 days post-treatment): 203 ± 11.5^a ng/g
Drug concentration, abomasal mucosa ([4]; 1 day post-treatment): 78 ± 24.2^a ng/g
Drug concentration, intestinal mucosa ([4]; 1 day post-treatment): 152 ± 12.4^a ng/g
Drug concentration, abomasal mucosa ([4]; 2 days post-treatment): 64.6 ± 45.4^ab ng/g
Drug concentration, intestinal mucosa ([4]; 2 days post-treatment): 118 ± 85.9^a ng/g
